Assays:
[1] = Growth inhibition of African green monkey Vero cells at 10 uM after 72 hrs by […] assay relative to control; format: cell-based; conditions: chlorocebus sabaeus, read-out: GI
How it was run: (§1)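 KB and Vero cells were grown in D-MEM with 10% FCS and antibiotics under 5% CO2, plated, then dosed 24 h later at 10^-5 M from DMSO (controls 1% DMSO). After 72 h, MTS was added for 3 h at 37 °C and A490 read. Inhibition = (1 − OD treated/OD control) × 100, in triplicate.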

MCF7 = assay: Growth inhibition of human MCF7 cells at 10 uM after 72 hrs by […] assay relative to control; format: functional; conditions: MCF7, 72 h, read-out: GI
How it was run: (§2)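 HT29, MCF7 and PC-3 cells were grown in RPMI, plated, and treated 24 h later with compound in DMSO at 10^-5 M (DMSO controls, 1% final). After 72 h exposure, MTS reagent was added for 3 h at 37 °C and absorbance read at 490 nm. Proliferation inhibition = [1 − OD treated/OD control] × 100, triplicate experiments.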

PC-3 = assay: Growth inhibition of human PC3 cells at 10 uM after 72 hrs by […] assay relative to control; format: functional; conditions: PC-3, 72 h, read-out: GI; how it was run: as §2
HT-29 = assay: Growth inhibition of human HT-29 cells at 10 uM after 72 hrs by […] assay relative to control; format: functional; conditions: HT-29, 72 h, read-out: GI; how it was run: as §2
KB = assay: Growth inhibition of human KB cells at 10 uM after 72 hrs by […] relative to control; format: functional; conditions: read-out: GI; how it was run: as §1

COc1ncccc1C(=O)Nc1cccc(-c2nc3c(Nc4cccc(C(F)(F)F)c4)ncnc3[nH]2)c1
< 10%: inhibition at 72 h, 10 µM [1] | inhibition of growth at 10 µM (MCF7) | inhibition of growth at 10 µM (PC-3) | inhibition of growth at 10 µM (HT-29) | inhibition of growth at 10 µM (KB)

Cc1cc(C(=O)Nc2cccc(-c3nc4c(Nc5cccc(C(F)(F)F)c5)ncnc4[nH]3)c2)ccc1Br
< 10%: inhibition at 72 h, 10 µM [1] | inhibition of growth at 10 µM (MCF7) | inhibition of growth at 10 µM (PC-3) | inhibition of growth at 10 µM (HT-29) | inhibition of growth at 10 µM (KB)

Cc1cc(C(=O)Nc2cccc(-c3ncnc4[nH]cnc34)c2)ccc1Br
< 10%: inhibition at 72 h, 10 µM [1] | inhibition of growth at 10 µM (MCF7) | inhibition of growth at 10 µM (PC-3) | inhibition of growth at 10 µM (HT-29) | inhibition of growth at 10 µM (KB)

O=C(Nc1ccc(Nc2ncnc3[nH]cnc23)c(F)c1)c1cccn(-c2ccc(C(F)(F)F)cc2)c1=O
< 10%: inhibition at 72 h, 10 µM [1] | inhibition of growth at 10 µM (MCF7) | inhibition of growth at 10 µM (PC-3) | inhibition of growth at 10 µM (HT-29) | inhibition of growth at 10 µM (KB)

COc1ncccc1C(=O)Nc1ccc(Nc2ncnc3[nH]cnc23)cc1
< 10%: inhibition at 72 h, 10 µM [1] | inhibition of growth at 10 µM (MCF7) | inhibition of growth at 10 µM (PC-3) | inhibition of growth at 10 µM (HT-29) | inhibition of growth at 10 µM (KB)

O=C(Nc1cccc(-c2ncnc3[nH]cnc23)c1)c1cccn(-c2cccc(C(F)(F)F)c2)c1=O
< 10%: inhibition at 72 h, 10 µM [1] | inhibition of growth at 10 µM (MCF7) | inhibition of growth at 10 µM (PC-3) | inhibition of growth at 10 µM (HT-29) | inhibition of growth at 10 µM (KB)

O=C(Nc1ccc(Nc2ncnc3[nH]cnc23)cc1)c1cccnc1F
< 10%: inhibition at 72 h, 10 µM [1] | inhibition of growth at 10 µM (MCF7) | inhibition of growth at 10 µM (PC-3) | inhibition of growth at 10 µM (HT-29) | inhibition of growth at 10 µM (KB)

O=C(Nc1ccc(Nc2ncnc3[nH]cnc23)c(F)c1)c1ccccc1F
< 10%: inhibition at 72 h, 10 µM [1] | inhibition of growth at 10 µM (MCF7) | inhibition of growth at 10 µM (PC-3) | inhibition of growth at 10 µM (HT-29) | inhibition of growth at 10 µM (KB)

O=C(Nc1ccc(Nc2ncnc3[nH]cnc23)cc1)c1cccn(-c2cccc(F)c2)c1=O
< 10%: inhibition at 72 h, 10 µM [1] | inhibition of growth at 10 µM (MCF7) | inhibition of growth at 10 µM (PC-3) | inhibition of growth at 10 µM (HT-29) | inhibition of growth at 10 µM (KB)

Cc1cc(C(=O)Nc2cccc(-c3nc4c(Nc5cccc(F)c5)ncnc4[nH]3)c2)ccc1Br
< 10%: inhibition at 72 h, 10 µM [1] | inhibition of growth at 10 µM (MCF7) | inhibition of growth at 10 µM (PC-3) | inhibition of growth at 10 µM (HT-29) | inhibition of growth at 10 µM (KB)

O=C(Nc1ccc(Oc2ncnc3[nH]cnc23)c(F)c1)c1ccccc1F
< 10%: inhibition at 72 h, 10 µM [1] | inhibition of growth at 10 µM (MCF7) | inhibition of growth at 10 µM (PC-3) | inhibition of growth at 10 µM (HT-29) | inhibition of growth at 10 µM (KB)

O=C(Nc1cccc(-c2ncnc3[nH]cnc23)c1)c1cccn(-c2ccc(F)cc2)c1=O
< 10%: inhibition at 72 h, 10 µM [1] | inhibition of growth at 10 µM (MCF7) | inhibition of growth at 10 µM (PC-3) | inhibition of growth at 10 µM (HT-29) | inhibition of growth at 10 µM (KB)

O=C(Nc1ccc(Nc2ncnc3[nH]cnc23)c(F)c1)c1cccnc1F
< 10%: inhibition at 72 h, 10 µM [1] | inhibition of growth at 10 µM (MCF7) | inhibition of growth at 10 µM (PC-3) | inhibition of growth at 10 µM (HT-29) | inhibition of growth at 10 µM (KB)

COc1ccccc1C(=O)Nc1cccc(-c2nc3c(Nc4ccccc4)ncnc3[nH]2)c1
< 10%: inhibition at 72 h, 10 µM [1] | inhibition of growth at 10 µM (MCF7) | inhibition of growth at 10 µM (PC-3) | inhibition of growth at 10 µM (HT-29) | inhibition of growth at 10 µM (KB)

O=C(Nc1ccc(Nc2ncnc3[nH]cnc23)c(F)c1)c1cccn(-c2cccc(F)c2)c1=O
< 10%: inhibition at 72 h, 10 µM [1] | inhibition of growth at 10 µM (MCF7) | inhibition of growth at 10 µM (PC-3) | inhibition of growth at 10 µM (HT-29) | inhibition of growth at 10 µM (KB)

COc1ccccc1C(=O)Nc1ccc(Nc2ncnc3[nH]cnc23)c(F)c1
< 10%: inhibition at 72 h, 10 µM [1] | inhibition of growth at 10 µM (MCF7) | inhibition of growth at 10 µM (PC-3) | inhibition of growth at 10 µM (HT-29) | inhibition of growth at 10 µM (KB)

COc1ncccc1C(=O)Nc1cccc(-c2nc3c(Nc4cccc(F)c4)ncnc3[nH]2)c1
< 10%: inhibition at 72 h, 10 µM [1] | inhibition of growth at 10 µM (MCF7) | inhibition of growth at 10 µM (PC-3) | inhibition of growth at 10 µM (HT-29) | inhibition of growth at 10 µM (KB)

O=C(Nc1cccc(-c2ncnc3[nH]cnc23)c1)c1cccn(-c2ccc(C(F)(F)F)cc2)c1=O
< 10%: inhibition at 72 h, 10 µM [1] | inhibition of growth at 10 µM (MCF7) | inhibition of growth at 10 µM (PC-3) | inhibition of growth at 10 µM (HT-29) | inhibition of growth at 10 µM (KB)

O=C(Nc1ccc(Nc2ncnc3[nH]cnc23)cc1)c1cccn(-c2cccc(C(F)(F)F)c2)c1=O
< 10%: inhibition at 72 h, 10 µM [1] | inhibition of growth at 10 µM (MCF7) | inhibition of growth at 10 µM (PC-3) | inhibition of growth at 10 µM (HT-29) | inhibition of growth at 10 µM (KB)

COc1ncccc1C(=O)Nc1cccc(-c2nc3c(Nc4ccc(F)cc4)ncnc3[nH]2)c1
< 10%: inhibition at 72 h, 10 µM [1] | inhibition of growth at 10 µM (MCF7) | inhibition of growth at 10 µM (PC-3) | inhibition of growth at 10 µM (HT-29) | inhibition of growth at 10 µM (KB)

O=C(Nc1cccc(-c2nc3c(Nc4ccc(F)cc4)ncnc3[nH]2)c1)c1ccccc1F
< 10%: inhibition at 72 h, 10 µM [1] | inhibition of growth at 10 µM (MCF7) | inhibition of growth at 10 µM (PC-3) | inhibition of growth at 10 µM (HT-29) | inhibition of growth at 10 µM (KB)

COc1ccccc1C(=O)Nc1cccc(-c2nc3c(Nc4ccc(F)cc4)ncnc3[nH]2)c1
< 10%: inhibition at 72 h, 10 µM [1] | inhibition of growth at 10 µM (MCF7) | inhibition of growth at 10 µM (PC-3) | inhibition of growth at 10 µM (HT-29) | inhibition of growth at 10 µM (KB)

COc1cc2c(Nc3ccc(Br)cc3F)ncnc2cc1OCC1CCN(C)CC1 [VANDETANIB]
< 10%: inhibition at 72 h, 10 µM [1] | inhibition of growth at 10 µM (MCF7) | inhibition of growth at 10 µM (PC-3) | inhibition of growth at 10 µM (HT-29) | inhibition of growth at 10 µM (KB)

O=C(Nc1cccc(-c2nc3c(Nc4cccc(C(F)(F)F)c4)ncnc3[nH]2)c1)c1ccccc1F
< 10%: inhibition at 72 h, 10 µM [1] | inhibition of growth at 10 µM (MCF7) | inhibition of growth at 10 µM (PC-3) | inhibition of growth at 10 µM (HT-29) | inhibition of growth at 10 µM (KB)

COc1ncccc1C(=O)Nc1cccc(-c2nc3c(Nc4ccccc4)ncnc3[nH]2)c1
< 10%: inhibition at 72 h, 10 µM [1] | inhibition of growth at 10 µM (MCF7) | inhibition of growth at 10 µM (PC-3) | inhibition of growth at 10 µM (HT-29) | inhibition of growth at 10 µM (KB)

Cc1cc(C(=O)Nc2ccc(Nc3ncnc4[nH]cnc34)c(F)c2)ccc1Br
< 10%: inhibition at 72 h, 10 µM [1] | inhibition of growth at 10 µM (MCF7) | inhibition of growth at 10 µM (PC-3) | inhibition of growth at 10 µM (HT-29) | inhibition of growth at 10 µM (KB)

O=C(Nc1ccc(Nc2ncnc3[nH]cnc23)c(F)c1)c1cccn(-c2cccc(C(F)(F)F)c2)c1=O
< 10%: inhibition at 72 h, 10 µM [1] | inhibition of growth at 10 µM (MCF7) | inhibition of growth at 10 µM (PC-3) | inhibition of growth at 10 µM (HT-29) | inhibition of growth at 10 µM (KB)

COc1ncccc1C(=O)Nc1ccc(Nc2ncnc3[nH]cnc23)c(F)c1
< 10%: inhibition at 72 h, 10 µM [1] | inhibition of growth at 10 µM (MCF7) | inhibition of growth at 10 µM (PC-3) | inhibition of growth at 10 µM (HT-29) | inhibition of growth at 10 µM (KB)

COc1ccccc1C(=O)Nc1cccc(-c2nc3c(Nc4cccc(C(F)(F)F)c4)ncnc3[nH]2)c1
< 10%: inhibition at 72 h, 10 µM [1] | inhibition of growth at 10 µM (MCF7) | inhibition of growth at 10 µM (PC-3) | inhibition of growth at 10 µM (HT-29) | inhibition of growth at 10 µM (KB)

From ChEMBL document CHEMBL2346606, “Inhibitors of the TAM subfamily of tyrosine kinases: synthesis and biological evaluation” (Eur J Med Chem, 2013)
